From PubChem BioAssay
An excerpt weighted towards active compounds, which were near 1.7% of everything screened.
CaV13 ICDI inh – Primary screen for inhibitors of IQ motif and Ca2+-dependent inactivation inhibitor domain binding in CACNA1D, Förster resonance energy transfer in living cells, …; 340,000 tested, 0.098% active; HEK cells, CFP/YFP FRET ICDI-IQ, plate reader, 10 min; percent FRET-ratio fall versus neutral wells; inhibition, % at 12.3 µM;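 active = mean replicate inhibition of at least 30% and at least 1% of replicates passing that level; inconclusive = only one of the two criteria is met; inactive = neither criterion is met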
NTR1 ag – activates human neurotensin receptor 1; P30989; NTR1-U2OS beta-arrestin-GFP spot imaging, agonist mode; activation, % at 20 µM; 330,000 tested, 0.17% active;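 active = activation at or above 40% of the spot to cytoplasm intensity ratio, with at least 20 cells analyzed; inconclusive = wells under 20 cells, flagged as cytotoxic or low count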
Vif inh – inhibitors of HIV Vif; HEK293T cells, Vif self-association by quenched fluorescence, imaging, 24 h; inhibition, % at 7.49 µM; 340,000 tested, 0.35% active; AID 602346; in the data active = inhibition above about 50%, passing the limit was not always enough; inconclusive = no clear call, values can overlap the other calls; inactive = below about 31%
V-ATPase pH – alters yeast V-ATPase proton transport; 350,000 tested, 0.37% active; S. cerevisiae, pHLuorin cytosolic pH fluorescence; AID 504577; response, % at 10 µM; in the data active = response mostly above about 7.3%, no sharp cut-off; inactive = mostly below about 5.4%; note: actives read high
SR-BI HDL uptake – inhibitors of mouse SR-BI mediated HDL lipid uptake. Q61009. ldlA[mSR-BI] CHO cells, DiI-HDL uptake fluorescence, 3 h. inhibition, % at 12.5 µM. 320,000 tested, 0.96% active. AID 488896;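 active = mean replicate inhibition of at least 70% and a set share of replicates each scoring 70 or more; inconclusive = meets just one of the two criteria; inactive = fails both criteria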
Target sequence (Q61009 whole entry, looked up): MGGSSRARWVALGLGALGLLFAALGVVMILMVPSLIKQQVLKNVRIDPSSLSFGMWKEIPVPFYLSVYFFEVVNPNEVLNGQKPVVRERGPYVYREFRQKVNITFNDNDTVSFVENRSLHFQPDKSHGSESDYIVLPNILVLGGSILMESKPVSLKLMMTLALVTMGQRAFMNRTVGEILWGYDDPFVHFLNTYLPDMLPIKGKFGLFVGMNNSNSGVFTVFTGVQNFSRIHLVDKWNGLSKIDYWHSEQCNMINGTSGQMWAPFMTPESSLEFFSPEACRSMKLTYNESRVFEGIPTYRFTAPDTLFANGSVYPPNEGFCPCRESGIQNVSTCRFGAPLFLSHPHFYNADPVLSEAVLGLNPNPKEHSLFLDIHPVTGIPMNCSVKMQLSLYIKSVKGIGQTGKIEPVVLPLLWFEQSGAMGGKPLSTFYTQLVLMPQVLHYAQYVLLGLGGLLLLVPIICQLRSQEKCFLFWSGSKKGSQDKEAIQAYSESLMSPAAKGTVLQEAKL
SR-BI DiI-HDL act – SR-BI HDL lipid transfer activation; CHO ldlA[mSR-BI] cells, DiI-HDL uptake fluorescence, 3 h; 100 = double the neutral-control signal; 320,000 tested, 0.096% active; activation, % at 12.5 µM; AID 504775;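 active = mean replicate activation of at least 60% and every replicate at or above 60%; inconclusive = mean or all-replicate condition met, but not both; inactive = mean below 60% and not all replicates reaching 60%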
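Material: SR-BI-overexpressing, LDLR-lacking CHO cells | Dosing: Single compound concentration, delivered by pin transfer | Probe or stimulus: Labelled HDL, 10 µg/mL | Signal: Bottom-read cell fluorescence after medium removal, ex 550/em 595 nm | Schedule: 3 h, 37 °C | Evaluation: HDL uptake via cellular fluorescence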
Each line names hits and unclear results; the compound was inactive in the other large screens.

CCOc1nc(C)nc(NC(=O)NS(=O)(=O)c2ccccc2Cl)n1	SR-BI DiI-HDL act 61
O=S(=O)(c1cccc(F)c1)N1CCN(c2nc(-c3cccnc3)nc3ccccc23)CC1	none
COc1ccc2cc(CCNS(=O)(=O)c3ccc(NC(C)=O)cc3)c(=O)[nH]c2c1	Vif inh 57 (no result: SR-BI HDL uptake, SR-BI DiI-HDL act)
CCOC(=O)c1sc(NC(=O)c2c(C)nn(Cc3ccccc3)c2C)cc1C	SR-BI HDL uptake 82
CCOc1cc([N+](=O)[O-])cc(/C=N/NC(=O)c2c(-c3ccccc3)noc2C)c1O	SR-BI HDL uptake 72 (no result: CaV13 ICDI inh)
CCC(C)c1ccccc1NC(=O)C(C)OC(=O)CN1C(=O)NC(C)(C)C1=O (stereo not given)	none
Cc1c2cc(O)c(=O)cc-2oc2cc(O)c(O)cc12	V-ATPase pH 205.7
O=C(N/N=C/c1sc2ccccc2c1O)c1ccccc1	SR-BI HDL uptake 118 (no result: CaV13 ICDI inh)
COc1ccc(NC(=S)Nc2cccc(C(C)=O)c2)cc1OC	SR-BI HDL uptake 73
COc1ccc(NC(=S)NCc2ccccc2Cl)c(OC)c1	V-ATPase pH 20.7
Cc1ccc2c(c1)/C(=N/OS(=O)(=O)c1ccccc1)CCS2	Vif inh inconclusive (no result: CaV13 ICDI inh)
COC(=O)c1cccc(NC(=O)/C=C/c2cccc([N+](=O)[O-])c2)c1	SR-BI HDL uptake 72.8
COc1cccc(NC(=O)c2cc(-c3ccc(C)o3)nc3ccccc23)c1	SR-BI HDL uptake 77.4 (no result: CaV13 ICDI inh)
COc1cc(OC)c(OC)cc1/C=C1\CCC/C(=C\c2cc(OC)c(OC)cc2OC)C1=O	none
CCN(CC)c1c([N+](=O)[O-])c(=O)n(C)c2ccccc12	none
Cc1ccc(OCC(=O)OCC(=O)c2cccc([N+](=O)[O-])c2)cc1C	none
CCOc1ccc(C(=O)NCC(=O)NCC(c2ccco2)N2CCCCC2)cc1 (stereo not given)	none
CCCC(C)C(=O)Nc1nc(C)c(-c2csc(Nc3cc(OC)ccc3OC)n2)s1 (stereo not given)	SR-BI HDL uptake 93.0
O=C(Nc1ccc(N2CCCC2)c(Cl)c1)c1cccc(-c2cc3ccccc3oc2=O)c1	SR-BI HDL uptake 86.6
C[C@H](CO)N1C[C@H](C)[C@@H](CN(C)C(=O)CC2CC2)Oc2cc(Br)ccc2S1(=O)=O	none (no result: NTR1 ag, SR-BI HDL uptake, SR-BI DiI-HDL act)
CCOCCCNC(=S)N1CCCN(c2nc3cc(C)c(C)cc3cc2C#N)CC1	CaV13 ICDI inh 93.6
O=C1/C(=C/c2ccc(N3CCCC3)cc2)NC(=S)N1C1CC1	Vif inh 54 (no result: CaV13 ICDI inh)
Cc1ccc(NC(=O)Nc2ccc3c(c2)C(=O)OC3)cc1Cl	none
Cc1ccc2nc(C3CCCCC3)c(Cc3ccccc3)n2c1	none (no result: NTR1 ag, Vif inh, V-ATPase pH, SR-BI HDL uptake, SR-BI DiI-HDL act)
CCOC(=O)c1sc(NC(=O)c2ccc(Cl)s2)cc1C	none
CCCN(CCC)CCCNC(=O)CC(C(=O)N1CCc2ccccc21)n1ccnc1 (stereo not given)	none (no result: Vif inh)
CCCc1cc(-c2[nH]ncc2-c2ccc3c(c2)OCCCO3)c(O)cc1O	NTR1 ag 43.6
CCOC(=O)c1cnc2c(cnn2C)c1NCc1ccc(OC)cc1	SR-BI HDL uptake 78.7
Cn1c(CCc2nc3ccccc3[nH]2)nnc1SCC#N	none
O=C(Cn1cnc([N+](=O)[O-])c1)Nc1ccc(Cl)cc1Cl	Vif inh 64 (no result: NTR1 ag, SR-BI HDL uptake, SR-BI DiI-HDL act)
Cc1nn(-c2ccccc2)c(N2CCCC2)c1/C=N/Nc1ccc(S(N)(=O)=O)cc1[N+](=O)[O-]	SR-BI HDL uptake 80
CCN(CC)S(=O)(=O)c1ccc2oc(C(=O)NC(C)C)c(C)c2c1	none
CC(C)C[C@H](NC(=O)c1ccco1)C(=O)N1CCC[C@H]1C(=O)NCc1ccccc1	none (no result: NTR1 ag, Vif inh, V-ATPase pH, SR-BI HDL uptake, SR-BI DiI-HDL act)
Cc1oc(-c2ccc(Cl)cc2)nc1CN1CCC(C(=O)NCc2cccnc2)CC1	Vif inh 87 (no result: CaV13 ICDI inh)
CC(=O)NC12CC3CC(C1)CC(C(=O)Nc1cccc(S(=O)(=O)N4CCCCCC4)c1)(C3)C2	none (no result: NTR1 ag)
COc1ccc(NC(=O)N2CCCC(C(=O)NCCc3ccccc3)C2)cc1 (stereo not given)	none
COc1cccc(CC(NC(C)=O)C(=O)NC2CCN(S(=O)(=O)c3ccc(NC(C)=O)cc3)CC2)c1 (stereo not given)	none
